Hits are enriched below; roughly 2.3% of the tested compounds scored in any of these assays.
TRPC4 potent: allosterically enhances the mouse TRPC4 cation channel | HEK293 TRPC4beta/mu-opioid, DAMGO EC20, Fluo-4 Ca2+ flux; hits give high values | Q9QUQ5 | B-score at 10 µM | actives 0.42% (n = 310,000);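 active = B-score of calcium response area above 5 SD of library B-scores, with initial fluorescence ratio within 5 SD of library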
Target sequence (Q9QUQ5 whole entry, looked up): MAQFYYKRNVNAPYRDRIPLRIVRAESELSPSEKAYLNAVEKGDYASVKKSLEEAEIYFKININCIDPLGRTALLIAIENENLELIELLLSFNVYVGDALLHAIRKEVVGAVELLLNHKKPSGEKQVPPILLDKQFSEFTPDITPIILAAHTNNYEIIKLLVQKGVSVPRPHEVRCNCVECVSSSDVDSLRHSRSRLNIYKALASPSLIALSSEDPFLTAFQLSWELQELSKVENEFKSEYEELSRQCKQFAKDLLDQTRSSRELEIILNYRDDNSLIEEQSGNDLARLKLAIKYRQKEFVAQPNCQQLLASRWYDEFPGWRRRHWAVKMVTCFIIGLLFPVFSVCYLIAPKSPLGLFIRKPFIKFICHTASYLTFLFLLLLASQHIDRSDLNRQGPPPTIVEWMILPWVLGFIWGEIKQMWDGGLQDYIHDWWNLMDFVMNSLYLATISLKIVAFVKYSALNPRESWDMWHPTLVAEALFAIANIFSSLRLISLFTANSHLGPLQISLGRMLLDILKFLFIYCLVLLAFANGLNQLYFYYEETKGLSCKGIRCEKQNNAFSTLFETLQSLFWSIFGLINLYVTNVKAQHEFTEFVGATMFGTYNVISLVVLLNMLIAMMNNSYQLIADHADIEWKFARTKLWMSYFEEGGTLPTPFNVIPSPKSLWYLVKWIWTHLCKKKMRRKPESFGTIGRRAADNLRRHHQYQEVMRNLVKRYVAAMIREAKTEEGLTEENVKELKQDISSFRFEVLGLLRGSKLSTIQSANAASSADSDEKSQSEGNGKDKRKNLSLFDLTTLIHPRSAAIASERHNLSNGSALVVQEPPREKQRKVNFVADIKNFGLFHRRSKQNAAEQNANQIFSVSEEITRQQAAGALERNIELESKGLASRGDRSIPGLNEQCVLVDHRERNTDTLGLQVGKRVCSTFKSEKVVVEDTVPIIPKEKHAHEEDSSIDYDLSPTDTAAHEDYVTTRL
TRPC4 block: TRPC4 (mouse) channel inhibition; Q9QUQ5; HEK293 TRPC4beta/mu-opioid, DAMGO-evoked Fluo4 calcium flux; hits give low values; B-score at 10 µM; actives 0.39% (n = 300,000); AID 2247;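 active = B-score over 3 SD under the library average, no early fluorescence shift, positive overall ratio signal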
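Assay system – HEK293 line stably carrying TRPC4beta and mu-opioid receptor · Doses – single dose · Detection – Fluo4 calcium-dye fluorescence, kinetic read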
TRPC6 inh: inhibitors of mouse TRPC6 channel; B-score at 10 µM; actives 1.1% (n = 310,000); Q61143; HEK293-TRPC6, membrane potential dye, ACh-evoked depolarization; hits give low values; AID 2553;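 active = B-score under library mean minus 3 SD, initial fluorescence not abnormally high, positive integrated signal ratio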;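 also: B-score derived from integrated fluorescence ratio over the kinetic read; more negative B-score means stronger inhibition of depolarization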
TRPC6 act: activates the mouse TRPC6 cation channel. actives 0.13% (n = 310,000). B-score at 10 µM. Q61143. AID 2550. HEK293-TRPC6 membrane potential dye fluorescence; hits give high values;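 active = B-score of the integrated fluorescence ratio above library mean plus 3 SD, and starting fluorescence ratio within library mean plus 5 SD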;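 also: higher score means more depolarization so channel activation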
TRPC4 agonist: activators of mouse TRPC4 channel; HEK293 TRPC4beta/mu-opioid, Fluo4 calcium fluorescence; hits give high values; B-score at 10 µM; actives 0.49% (n = 310,000);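 active = B-score above 5 SD of library B-scores, and initial fluorescence ratio not above library mean plus 5 SD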;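 also: positive B-score marks a calcium rise read as TRPC4 activation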
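Test system: HEK293 cells stably co-expressing mouse TRPC4beta and mu-opioid receptor | Schedule: Fluo4 dye loading 45 min at room temperature, 110 s recording | Measured by: Kinetic Fluo4 calcium fluorescence, 5 s baseline at 1 Hz | Evaluation: B score of integrated ratio | Controls: Buffer (low) and maximal DAMGO (high)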
TRPC4 spec 2: second selectivity test of TRPC6 inhibitors: effect on mouse TRPC4; shares compounds with TRPC6 inh; HEK293 TRPC4/MOR, membrane potential dye fluorescence; channel activated by saturating DAMGO dose; inhibition, % at 10 µM; actives 42% (n = 920);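 active = compounds whose fluorescence signal differed from control wells by over 3 SD, either direction, in both duplicate plates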
TRPC4 spec: selectivity of TRPC6 inhibitors: effect on mouse TRPC4 | shares compounds with TRPC6 inh | AID 2777 | activity change, negative = inhibition, % at 10 µM | actives 61% (n = 920) | HEK293 TRPC4/mu-opioid, membrane potential fluorescence;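 active = rise or fall in signal beyond 3 SD of buffer-only wells in both replicate plates, either sign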;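 also: integrated kinetic ratio of fluorescence range over baseline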
HEK293 MPD ctr 2-1: second check of TRPC6 inhibitor effects in parental HEK293 cells | shares compounds with TRPC6 inh | parental HEK293 membrane potential dye fluorescence; maximal acetylcholine challenge after compound addition | signal change vs control, % at 10 µM | actives 31% (n = 920) | AID 2779;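 active = membrane potential signal moving either way by over 3 SD of the maximum-effect control, in both duplicate plates, meaning non-specific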
HEK293 MPD ctr-1: checks TRPC6 inhibitor effects in parental HEK293 cells; shares compounds with TRPC6 inh; parental HEK293 membrane potential dye fluorescence; membrane potential signal change, % at 10 µM; actives 60% (n = 920);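 active = membrane potential signal shifting up or down by more than 3 SD of buffer-only wells, on both duplicate plates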
HEK293 MPD ctr-2: checks TRPC6 modulator effects in parental HEK293 cells. membrane potential signal change, % at 10 µM. AID 488924. membrane potential dye fluorescence. shares compounds with TRPC6 inh. actives 51% (n = 2,400);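 active = membrane potential signal moves up or down beyond 5 SD from buffer-only wells, on both duplicate plates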
HEK293 MPD ctr 2-2: second counter-screen for TRPC6 modulators: effect in parental HEK293 cells | shares compounds with TRPC6 inh | membrane potential dye fluorescence; after compound, maximal acetylcholine stimulation | inhibition, % at 10 µM | actives 14% (n = 2,400) | AID 488926;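 active = membrane potential signal drops by more than 5 SD from the mean control signal, in both duplicate plates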
TRPC4 ctr mod: selectivity of TRPC6 modulators against mouse TRPC4; actives 69% (n = 2,400); shares compounds with TRPC6 inh; percent change from control (negative = decrease, positive = increase), % at 10 µM; HEK293 TRPC4/mu-opioid, membrane potential fluorescence;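 active = membrane potential signal moved up or down beyond 5 SD of buffer control wells, in both duplicate plates, actives on both sides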
TRPC4 ctr inh 2: second selectivity test of TRPC6 modulators against mouse TRPC4; actives 55% (n = 2,400); shares compounds with TRPC6 inh; inhibition, % at 10 µM; HEK293 TRPC4/mu-opioid, membrane potential dye fluorescence; stimulated with maximal-effect DAMGO;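 active = drop in membrane potential signal beyond 5 SD of the control wells in both duplicate plates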;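 also: TRPC4 counter screen for TRPC6 hits run under conditions tuned for TRPC6 not TRPC4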
TRPC6 inh conf: confirmation of mouse TRPC6 inhibitors | actives 43% (n = 3,300) | HEK293-TRPC6, membrane potential dye, ACh-evoked depolarization | shares compounds with TRPC6 inh | inhibition, % at 10 µM;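 active = fluorescence ratio falls more than 5 SD below the full-stimulation control mean, in both duplicate runs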;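 also: integrated fluorescence ratio of peak minus minimum over baseline after agonist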
TRPC6 act confirm: confirmation of mouse TRPC6 activators; actives 11% (n = 2,800); shares compounds with TRPC6 inh; activation, % at 10 µM; HEK293-TRPC6 membrane potential dye fluorescence, FDSS; AID 488961;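 active = ratio signal rise beyond 5 SD above unstimulated control wells' mean, seen in both duplicate runs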
A number is an active result; i = inactive; nt = no result given.

SMILES	TRPC4 potent	TRPC4 block	TRPC6 inh	TRPC6 act	TRPC4 agonist	HEK293 MPD ctr-2	HEK293 MPD ctr 2-2	TRPC4 ctr mod	TRPC4 ctr inh 2	TRPC6 inh conf	TRPC6 act confirm	others
N#Cc1c(Nc2ccccc2)sc(C(=O)C2CC2)c1N	i	i	i	i	i	nt	nt	nt	nt	nt	nt
CCOC(=O)c1c(NC(=O)/C=C/C(=O)O)sc(C)c1-c1ccc(C(C)(C)C)cc1	i	-10	i	14	i	i	i	18%	50%	i	30%
COc1ccc(-n2nc(C(=O)c3cccs3)cc(-c3nc4ccccc4[nH]3)c2=N)cc1	i	i	-9.7	i	i	nt	nt	nt	nt	61%	i	TRPC4 spec 2=46%;TRPC4 spec=-22%;HEK293 MPD ctr 2-1=37%;HEK293 MPD ctr-1=-238%
COCCNc1nc2nonc2nc1N1C[C@H]2CC[C@H]1C2	i	i	i	i	i	nt	nt	nt	nt	nt	nt
CCN(CC)CCNC(=O)c1ccc(NC(=O)c2ccc(S(=O)(=O)N3CCCCCC3)cc2)cc1	i	i	i	i	i	nt	nt	nt	nt	nt	nt
CC(C)Oc1ccc(N2CC(C(=O)Nc3ccccc3C(=O)NC3CC3)CC2=O)cc1 (centres undefined)	i	i	i	i	i	nt	nt	nt	nt	nt	nt
CCOC(=O)C1=NNC2(c3ccc(C)cc3)C(=O)N(c3ccc(Cl)cc3)C(=O)C12 (centres undefined)	i	i	i	i	i	nt	nt	nt	nt	nt	nt
CC(=O)NCCc1nc2ccccc2n1Cc1cc(C)ccc1C	i	i	-5.1	i	i	i	i	17%	i	i	i
N#Cc1cc2sc3nnc(-c4ccncc4)n3c2cc1C#N	i	i	-8.18	i	i	-367.5%	85.5%	-68.5%	82.5%	47.0%	i
Cc1cccn2c(=O)c3cc(C#N)c(=N)n(CCN4CCOCC4)c3nc12	i	i	-5.6	i	i	-150%	i	-24%	i	48%	i
CC(Oc1ccc2c3c(c(=O)oc2c1)CCC3)C(=O)NCc1ccccn1 (centres undefined)	i	i	i	i	i	nt	nt	nt	nt	nt	nt
CCN1CCN(c2c(Cl)cccc2NC(=O)c2ccc3nsnc3c2)CC1	19	i	-9.6	i	63	-206%	i	-36%	64%	48%	i
C(=N\n1cnnc1)/c1ccc2ncccc2c1	i	i	-7.7	i	i	-280%	i	-37%	50%	i	i
CCN1CCN(c2ccc(S(=O)(=O)N3CCCCC3)cc2NC(=O)c2ccc(OC(F)F)cc2)CC1	i	i	i	i	i	nt	nt	nt	nt	nt	nt
O=C(Nc1c2c(nn1-c1ccc(F)cc1)CS(=O)(=O)C2)c1ccc2c(c1)OCO2	i	i	i	i	i	nt	nt	nt	nt	nt	nt
O=C(Cn1cc(C(F)(F)F)cc(Cl)c1=O)NCCc1ccccc1	i	i	i	i	i	nt	nt	nt	nt	nt	nt
C[n+]1ccc(/C=C/c2ccccc2O)c2ccccc21	i	i	-5.7	i	i	-81%	i	-16%	i	42%	i
CCn1c(-c2ccccc2)ccc(C#N)c1=O	i	i	i	i	i	nt	nt	nt	nt	nt	nt
COc1cc2cc(C(c3nnnn3C3CCCCC3)N(C)C3CCCCC3)c(=O)[nH]c2cc1OC (centres undefined)	i	i	i	i	i	nt	nt	nt	nt	nt	nt
CCOc1ccc(NC(=O)C(NC(=O)C2CCC(C)CC2)C(C)C)cc1 (centres undefined)	i	i	-5.7	i	i	i	i	i	i	i	i
Cc1ccc(SCCC(=O)N/N=C/c2cccnc2)cc1	i	i	i	i	i	nt	nt	nt	nt	nt	nt
Cc1ccc(C(=O)c2ccc(C)cc2)cc1	i	i	i	i	i	nt	nt	nt	nt	nt	nt
Cn1c(NCc2ccc(Cl)cc2)nc2ccccc21	i	i	i	i	i	nt	nt	nt	nt	nt	nt
Cc1ccc(N2C(=O)CSC2c2cccnc2)cc1F (centres undefined)	i	i	-6.7	i	i	nt	nt	nt	nt	i	i	TRPC4 spec 2=i;TRPC4 spec=i;HEK293 MPD ctr 2-1=i;HEK293 MPD ctr-1=i
Cc1cccc(-n2nc(C(=O)c3ccco3)cc(-c3nc4ccccc4[nH]3)c2=N)c1	i	i	-5.4	i	i	i	i	20%	45%	i	i
SMILES	TRPC4 potent	TRPC4 block	TRPC6 inh	TRPC6 act	TRPC4 agonist	HEK293 MPD ctr-2	HEK293 MPD ctr 2-2	TRPC4 ctr mod	TRPC4 ctr inh 2	TRPC6 inh conf	TRPC6 act confirm	others
CCCCN(CCCC)CCNC(=O)c1cn(CC)c2ccc(S(=O)(=O)N3CCCC3)cc2c1=O	i	i	-5	i	i	i	i	i	50%	i	i
CN(C)CCCN(C(=O)c1ccco1)c1nc2ccc(Br)cc2s1	i	i	-8.1	i	i	-120.5%	i	-34.0%	71.0%	i	i
Nc1ccc(C(=O)N/N=C/c2cn(Cc3ccc(F)cc3)c3ccccc23)cc1	i	i	i	i	i	nt	nt	nt	nt	nt	nt
CNc1cc(C)nc(N2CCOCC2)n1	i	i	i	i	i	nt	nt	nt	nt	nt	nt
Cc1cc(/C=N/NC(=O)Cn2c3ccccc3c(=O)c3ccccc32)c(C)n1-c1ccc(Cl)cc1	i	i	i	i	i	nt	nt	nt	nt	nt	nt
CC(C)CCNC(=O)C(c1ccco1)N(Cc1cccs1)C(=O)Cn1nnc2ccccc21 (centres undefined)	i	i	i	14.9	i	281.0%	i	72.0%	i	i	98.0%
O=C(Oc1ccc2c(c1)OCC2=O)c1ccccc1	i	i	-5.8	i	i	i	i	i	i	i	nt
